Reference: ChEMBL document CHEMBL1154087, “Novel orally active NPY Y5 receptor antagonists: Synthesis and structure-activity relationship of spiroindoline class compounds” (Bioorg Med Chem, 2009)
Calls of active or inactive are those of the source. The rule behind the calls is not given here.

Key:
[1] = test system: Rattus norvegicus; experiment: Suppression of Y5 agonist bovine pancreatic peptide-induced food intake in po dosed Sprague-Dawley rat assessed as minimum effective dose treated 1 hr before peptide administration measured after 2 hrs; assay type: functional
How it was run: (§1)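 bPP (5 µg) given ICV to SD rats in 10 µL of 10 mM PBS containing 0.05% BSA. Compound suspended in 0.5% methylcellulose in distilled water and given orally (5 mL/kg) 1 h before bPP. Cumulative food intake recorded over 0–2 h; n = 7 or more. MED is the lowest dose with a statistically significant reduction versus vehicle (P < 0.05 or P < 0.01).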

[2] = Oral bioavailability in Sprague-Dawley rat at 10 mg/kg; assay type: ADME, organism-based; conditions: in vivo
How it was run: (§2)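 Sprague-Dawley rats (n = 2) given 3 mpk iv and 10 mpk po. Plasma sampled at 5 min, 1 h and 4 h after iv dosing and at 0.5 h, 1 h and 2 h after po dosing. F, CL_tot, AUC and other PK parameters calculated by the trapezoidal method.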

[3] = target: T1, Neuropeptide Y receptor type 5 (Homo sapiens, UniProt Q15761); experiment: Binding affinity to human neuropeptide Y5 receptor
T1 sequence (Q15761 whole entry): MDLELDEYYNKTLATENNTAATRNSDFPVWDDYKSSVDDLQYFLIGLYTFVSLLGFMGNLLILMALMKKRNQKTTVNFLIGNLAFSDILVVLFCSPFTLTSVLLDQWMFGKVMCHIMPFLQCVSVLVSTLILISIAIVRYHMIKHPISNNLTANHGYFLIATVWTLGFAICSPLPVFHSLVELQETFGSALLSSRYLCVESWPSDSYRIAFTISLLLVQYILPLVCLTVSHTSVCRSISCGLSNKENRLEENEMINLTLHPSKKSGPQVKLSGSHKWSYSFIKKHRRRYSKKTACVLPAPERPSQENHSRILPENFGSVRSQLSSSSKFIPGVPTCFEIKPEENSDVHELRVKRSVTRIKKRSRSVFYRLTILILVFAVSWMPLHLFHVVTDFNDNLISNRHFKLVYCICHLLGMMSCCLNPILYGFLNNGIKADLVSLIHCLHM

[4] = Ratio of drug level in brain to plasma in Sprague-Dawley rat at 3 mg/kg, iv after 10 mins; assay type: ADME, organism-based; set-up: dose 3 mg/kg, route intravenous
How it was run: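 Rats (n = 2) dosed iv at 3 mpk. Brain and plasma concentrations taken 10 min after dosing, and brain penetration expressed as the brain/plasma ratio.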

[5] = Lipophilicity, calculated log D at pH 7.4
[6] = AUC in Sprague-Dawley rat at 10 mg/kg, po and 3 mg/kg, iv; assay type: ADME, organism-based; conditions: plasma; how it was run: as §2
[7] = Total clearance in Sprague-Dawley rat at 10 mg/kg, po and 3 mg/kg, iv; assay type: ADME, organism-based; conditions: in vivo; how it was run: as §2
[8] = species: Mus musculus; experiment: Reduction in body weight in Y5 receptor knock-out diet-induced obese C57BL/6J mouse; assay type: functional, organism-based
[9] = test system: Rattus norvegicus; experiment: Suppression of Y5 agonist bovine pancreatic peptide-induced food intake in Sprague-Dawley rat at 1 mg/kg, po treated 1 hr before peptide administration measured after 2 hrs; assay type: functional; how it was run: as §1
[10] = test system: Rattus norvegicus; experiment: Suppression of Y5 agonist bovine pancreatic peptide-induced food intake in Sprague-Dawley rat at 3 mg/kg, po treated 1 hr before peptide administration measured after 2 hrs; assay type: functional; how it was run: as §1
[11] = test system: Brain; experiment: Drug level in Sprague-Dawley rat brain at 10 mg/kg, po after 2 hrs; assay type: ADME, organism-based; set-up: dose 10 mg/kg, route oral; conditions: in vivo
How it was run: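 SD rats dosed orally at 10 mg/kg. Brain concentration measured 2 h after dosing and expressed as nmol/g.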

[12] = test system: Mus musculus; experiment: Reduction in body weight in diet-induced obese C57BL/6J mouse at 30 mg/kg, po after 13 days; assay type: functional, organism-based; set-up: dose 30 mg/kg
[13] = test system: Mus musculus; experiment: Reduction in cumulative food intake in diet-induced obese C57BL/6J mouse at 30 mg/kg, po after 13 days relative to control; assay type: functional; set-up: scale not given: the % may be the effect or the level left
[14] = test system: Rattus norvegicus; experiment: Suppression of Y5 agonist bovine pancreatic peptide-induced food intake in Sprague-Dawley rat at 10 mg/kg, po treated 1 hr before peptide administration measured after 2 hrs; assay type: functional; how it was run: as §1
[15] = Cmax in Sprague-Dawley rat at 10 mg/kg, po and 3 mg/kg, iv; assay type: ADME, organism-based; conditions: in vivo; how it was run: as §2
[16] = Tmax in Sprague-Dawley rat at 10 mg/kg, po and 3 mg/kg, iv; assay type: ADME, organism-based; conditions: in vivo; how it was run: as §2
[17] = test system: Mus musculus; experiment: Reduction in body weight in diet-induced obese C57BL/6J mouse at 100 mg/kg, po; assay type: functional, organism-based; set-up: dose 100 mg/kg

SMILES | MED [1] [mg/kg] | IC50 [3] [nM] | other results
CS(=O)(=O)N1CC2(CCN(C(=O)Nc3ccc4ncccc4c3)CC2)c2ccccc21 | > 30 | 2.5 | bioavailability [2]: 24%; Kp at 10 min [4]: 0.03; logD [5]: 2.74
COc1cccc2sc(NC(=O)N3CCC4(CC3)CN(S(C)(=O)=O)c3ccccc34)nc12 |  | 8.9 | 
CCS(=O)(=O)N1CC2(CCN(C(=O)Nc3cn(-c4ccccc4F)cn3)CC2)c2ccccc21 | 3 | 3.3 | bioavailability [2]: 23%; Kp at 10 min [4]: 0.25
CCS(=O)(=O)N1CC2(CCN(C(=O)Nc3cn(-c4cccc(F)c4)cn3)CC2)c2ccccc21 | 30 | 3 | bioavailability [2]: 23%; Kp at 10 min [4]: 0.18
CS(=O)(=O)N1CC2(CCN(C(=O)Nc3cn(-c4ccccc4F)cn3)CC2)c2ccccc21 | > 30 | 3.9 | 
CS(=O)(=O)N1CC2(CCN(C(=O)Nc3cn(-c4ccccc4)cn3)CC2)c2ccccc21 | > 30 | 2.4 | bioavailability [2]: 27%; AUC [6]: 25.3 µM·h; Kp at 10 min [4]: 0.1; clearance [7]: 3.9 mL/min/kg; logD [5]: 2.15
CS(=O)(=O)N1CC2(CCN(C(=O)Nc3cccnc3)CC2)c2ccccc21 |  | > 1000 | 
CS(=O)(=O)N1CC2(CCN(C(=O)Nc3ccc(-c4cscn4)cc3)CC2)c2ccccc21 |  | 2.8 | 
CS(=O)(=O)N1CC2(CCN(C(=O)Nc3cnc4ccccc4c3)CC2)c2ccccc21 |  | 5.4 | 
Cn1ccnc1-c1ccc(NC(=O)N2CCC3(CC2)CN(S(C)(=O)=O)c2ccccc23)cc1 |  | 9 | 
CS(=O)(=O)N1CC2(CCN(C(=O)Nc3ccc4ccccc4n3)CC2)c2ccccc21 |  | 6.1 | 
CCS(=O)(=O)N1CC2(CCN(C(=O)Nc3cn(-c4ccccc4)cn3)CC2)c2ccccc21 | 3 | 3.4 | Activity [1]: Dose-dependent effect; Activity [8]: inactive; inhibition in vivo at 1 mg/kg [9]: 34%; bioavailability [2]: 37%; AUC [6]: 58.9 µM·h; inhibition in vivo at 3 mg/kg [10]: 45%; Kp at 10 min [4]: 0.22; clearance [7]: 2.5 mL/min/kg; Drug uptake [11]: 0.64 nmol/g; Activity [12]: Active; Activity [13]: 8.8%; inhibition in vivo at 10 mg/kg [14]: 57%
CS(=O)(=O)N1CC2(CCN(C(=O)Nc3ccc(-c4cccnc4)cc3)CC2)c2ccccc21 | 100 |  | Cmax [15]: 4.7 µM; AUC [6]: 12.7 µM·h; Tmax [16]: 1 h; clearance [7]: 13.3 mL/min/kg
CS(=O)(=O)N1CC2(CCN(C(=O)Nc3ccc(-c4ccco4)cc3)CC2)c2ccccc21 |  | 4.2 | 
CS(=O)(=O)N1CC2(CCN(C(=O)Nc3ccc(-c4ccncc4)cc3)CC2)c2ccccc21 | 10 |  | Cmax [15]: 5.5 µM; AUC [6]: 10.8 µM·h; Tmax [16]: 1 h; clearance [7]: 17.8 mL/min/kg; Activity [17]: inactive
CS(=O)(=O)N1CC2(CCN(C(=O)Nc3ccc(Oc4ccccc4)cc3)CC2)c2ccccc21 |  | 2.6 | 
CCS(=O)(=O)N1CC2(CCN(C(=O)Nc3cn(-c4ccccc4OC)cn3)CC2)c2ccccc21 | > 30 | 4.9 | 

SMILES | MED [1] [mg/kg] | IC50 [3] [nM] | other results
CS(=O)(=O)N1CC2(CCN(C(=O)Nc3ccc(C(=O)c4ccccc4)cc3)CC2)c2ccccc21 |  | 0.68 | 
CS(=O)(=O)N1CC2(CCN(C(=O)Nc3cc(-c4ccccc4)no3)CC2)c2ccccc21 | > 30 | 1.3 | bioavailability [2]: 23%; Kp at 10 min [4]: 0.22; logD [5]: 2.53
CS(=O)(=O)N1CC2(CCN(C(=O)Nc3cc(-c4ccccc4)n[nH]3)CC2)c2ccccc21 | > 30 | 1.4 | bioavailability [2]: 13%; Kp at 10 min [4]: 0.02; logD [5]: 3.08
CS(=O)(=O)N1CC2(CCN(C(=O)Nc3ccc(-c4nccs4)cc3)CC2)c2ccccc21 |  | 2.4 | 
CCS(=O)(=O)N1CC2(CCN(C(=O)Nc3cn(-c4ccc(F)cc4)cn3)CC2)c2ccccc21 | > 30 | 4.1 | 
CS(=O)(=O)N1CC2(CCN(C(=O)Nc3ccc(-n4nccn4)cc3)CC2)c2ccccc21 |  | 41 | 
CC(=O)c1ccc(NC(=O)N2CCC3(CC2)CN(S(C)(=O)=O)c2ccccc23)cc1 |  | 2.7 | 
CS(=O)(=O)N1CC2(CCN(C(=O)Nc3ccc(Cl)cn3)CC2)c2ccccc21 |  | 7.1 | 
CS(=O)(=O)N1CC2(CCN(C(=O)Nc3ncc(-c4ccccc4)s3)CC2)c2ccccc21 |  | 2.2 | 
CS(=O)(=O)N1CC2(CCN(C(=O)Nc3ccc(-c4ccccn4)cc3)CC2)c2ccccc21 | > 100 |  | Cmax [15]: 0.6 µM; AUC [6]: 1.8 µM·h; Tmax [16]: 0.25 h; Kp at 10 min [4]: 0.22; clearance [7]: 24.4 mL/min/kg
CS(=O)(=O)N1CC2(CCN(C(=O)Nc3ccc(Cl)nc3)CC2)c2ccccc21 |  | 11 | 
CS(=O)(=O)N1CC2(CCN(C(=O)Nc3ccc(-n4cccn4)cc3)CC2)c2ccccc21 |  | 3.2 | 
CCS(=O)(=O)N1CC2(CCN(C(=O)Nc3cn(-c4ccc(OC)cc4)cn3)CC2)c2ccccc21 |  | 3.2 | 
CS(=O)(=O)N1CC2(CCN(C(=O)Nc3cn(-c4cccc(F)c4)cn3)CC2)c2ccccc21 | > 30 | 1.8 | 
CS(=O)(=O)N1CC2(CCN(C(=O)Nc3nnc(-c4ccccc4)s3)CC2)c2ccccc21 |  | 3.4 | 
CCS(=O)(=O)N1CC2(CCN(C(=O)Nc3cn(-c4cccc(OC)c4)cn3)CC2)c2ccccc21 | 10 | 2 | bioavailability [2]: 50.1%; Kp at 10 min [4]: 0.11
CS(=O)(=O)N1CC2(CCN(C(=O)Nc3nc4cc(Cl)ccc4o3)CC2)c2ccccc21 |  | 5 | 
